Experimental data: ChEMBL document CHEMBL1124096, “Potential anticonvulsants. 11. Synthesis and anticonvulsant activity of spiro[1,3-dioxolane-2,3'-indolin]-2'-ones and structural analogues” (J Med Chem, 1988)

Experiments:
Mus musculus [1] = species on record: Mus musculus; experiment: Phase II effective dose against mice for maximal electroshock seizure test (MES) for 0.25 hr of test time; type: functional
Method in brief: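 Phase II quantification: time of peak effect first determined, then median effective dose in the MES test (corneal 60-cycle AC, 50 mA, 0.2 s) found at that time, 0.25 h. Compound given ip.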

[2] = Protective index (TD50/ED50) for MES test in mice; type: ADME, organism-based; settings: mouse, in vivo; read-out: PI
Method in brief: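 Protective index taken as TD50 (rotorod) divided by MES ED50. Both measured in Phase II at the time of peak effect, 0.25 h, after ip dosing.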

[3] = Phase II effective dose against mice for toxicity test (TOX) for 0.25 hr of test time; type: organism-based; settings: mouse, in vivo
Method in brief: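 Phase II: time of peak neurologic toxicity first determined. Median toxic dose then found by rotorod (1-in. knurled rod, 6 rpm, 1 min) at that time, 0.25 h. Compound given ip.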

Mus musculus [4] = experiment: Ability to protect mice against neurotoxicity (rotarod test) at 300 mg/kg for 0.5 hr in Phase I; no. of animals protected/No. of animals tested 0/4; type: organism-based; parameters: dose 300 mg/kg; settings: in vivo
[5] = Ability to protect mice against subcutaneous pentylenetetrazole seizures (sc-Met) threshold test at 100 mg/kg for 0.5 hr in Phase I; no. of animals protected/No. of animals tested= 0/1; type: functional, organism-based; parameters: dose 100 mg/kg
[6] = Ability to protect mice against electrically induced seizures (MES) at 100 mg/kg for 0.5 hr in Phase I; no. of animals protected/No. of animals tested= 0/3; type: functional, organism-based; parameters: dose 100 mg/kg
[7] = Ability to protect mice against electrically induced seizures (MES) at 300 mg/kg for 0.5 hr in Phase I; no. of animals protected/No. of animals tested= 0/1; type: functional, organism-based; parameters: dose 300 mg/kg
[8] = Ability to protect mice against subcutaneous pentylenetetrazole seizures (sc-Met) threshold test at 300 mg/kg for 0.5 hr in Phase I; no. of animals protected/No. of animals tested= 0/1; type: functional, organism-based; parameters: dose 300 mg/kg

Structure (SMILES) | ED50 (Mus musculus [1]) [mg/kg] | selectivity ratio [2] | TD50 at 0.25 h [3] [mg/kg] | also measured
O=C1Nc2cc(Cl)ccc2C12OCCO2 | 72 | 1.68 | 121 | –
O=C1N(CN2CCCCC2)c2ccccc2C12OCCO2 | – | 1.39 | 187 | –
O=C1N(Cc2ccccc2)c2ccccc2C12OCCO2 | – | – | – | Ratio (Mus musculus [4]): no. of animals protected/No. of animals tested 0/4; Ratio [5]: no. of animals protected/No. of animals tested 0/4; Ratio [6]: no. of animals protected/No. of animals tested 0/4; Ratio [7]: no. of animals protected/No. of animals tested 0/4; Ratio [8]: no. of animals protected/No. of animals tested 0/4
CN1C(=O)C2(OCCO2)c2ccccc21 | 90.9 | 1.3 | 118 | –
O=C1Nc2ccccc2C12OCCO2 | 69.8 | 1.87 | 130 | –
COC1(OC)C(=O)Nc2ccccc21 | 82 | 2.47 | 203 | –
O=C1Nc2ccccc2C12OCCCO2 | 110 | 1.67 | – | –
O=C1Nc2ccccc2C12OCCS2 (stereo unspecified) | 60.4 | 1.65 | – | –
O=C1N(CN2CCOCC2)c2ccccc2C12OCCO2 | 90 | 1.89 | 170 | –
O=C1Nc2cccc(Cl)c2C12OCCO2 | 95.6 | 1.24 | 122 | –
O=C1Nc2ccc(Cl)cc2C12OCCO2 | 28 | 2.28 | 63.7 | –
O=C1Nc2ccc(Br)cc2C12OCCO2 | 46.1 | 1.87 | 86.5 | –
O=C1Nc2ccccc2C12SCCS2 | 174 | – | – | –
